What was measured:
[1] = molecular target: Serine/threonine-protein kinase PAK 4 (Homo sapiens, UniProt O96013); experiment: Inhibition of full length recombinant human N-terminal GST/His6-tagged PAK4 expressed in baculovirus infected sf9 insect cells using tetra LRRWSLG as substrate preincubated for 20 min followed by [gamma33P]ATP addition and measured after 120 mins by Hotspot assay
[2] = molecular target: RAC-alpha serine/threonine-protein kinase (Homo sapiens) (UniProt P31749); experiment: Inhibition of AKT1 (unknown origin) assessed as residual activity at 0.1 uM preincubated for 20 min followed by [gamma33P]ATP addition and measured after 120 mins by Hotspot assay relative to control; details: time 140.0 min
Chain of RAC-alpha serine/threonine-protein kinase (Homo sapiens) (P31749 whole entry): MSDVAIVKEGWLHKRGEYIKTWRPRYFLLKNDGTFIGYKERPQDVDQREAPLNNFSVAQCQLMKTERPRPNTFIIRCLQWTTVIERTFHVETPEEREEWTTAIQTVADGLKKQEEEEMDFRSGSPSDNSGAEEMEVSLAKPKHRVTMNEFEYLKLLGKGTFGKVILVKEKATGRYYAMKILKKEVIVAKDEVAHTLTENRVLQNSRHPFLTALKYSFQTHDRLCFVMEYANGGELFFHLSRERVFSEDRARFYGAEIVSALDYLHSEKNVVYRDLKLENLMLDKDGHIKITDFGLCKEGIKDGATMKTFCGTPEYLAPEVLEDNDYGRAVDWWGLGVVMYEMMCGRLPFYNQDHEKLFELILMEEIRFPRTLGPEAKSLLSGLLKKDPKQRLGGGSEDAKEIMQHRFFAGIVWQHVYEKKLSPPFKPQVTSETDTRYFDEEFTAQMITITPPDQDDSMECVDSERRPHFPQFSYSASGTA
Method in brief: (§1)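 Radiometric HotSpot kinase assay. Kinase and substrate are combined in 20 mM Hepes pH 7.5, 10 mM MgCl2, 1 mM EGTA, 0.02% Brij35, 0.02 mg/mL BSA, 0.1 mM Na3VO4, 2 mM DTT and 1% DMSO. Compound is added and preincubated 20 min at room temperature. The reaction starts with ATP plus 33P-ATP at 10 µM final and runs 120 min at 25 °C. Filter-binding read-out, given as % activity remaining versus DMSO.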

[3] = molecular target: Aurora kinase A (Homo sapiens) (UniProt O14965); experiment: Inhibition of AuroraA (unknown origin) assessed as residual activity at 0.1 uM preincubated for 20 min followed by [gamma33P]ATP addition and measured after 120 mins by Hotspot assay relative to control; details: time 140.0 min; method in brief: as §1
[4] = molecular target: Receptor-type tyrosine-protein kinase FLT3 (Homo sapiens) (UniProt P36888); experiment: Inhibition of FLT3 (unknown origin) assessed as residual activity at 0.1 uM preincubated for 20 min followed by [gamma33P]ATP addition and measured after 120 mins by Hotspot assay relative to control; details: time 140.0 min; method in brief: as §1
Chain of Receptor-type tyrosine-protein kinase FLT3 (Homo sapiens) (P36888 whole entry): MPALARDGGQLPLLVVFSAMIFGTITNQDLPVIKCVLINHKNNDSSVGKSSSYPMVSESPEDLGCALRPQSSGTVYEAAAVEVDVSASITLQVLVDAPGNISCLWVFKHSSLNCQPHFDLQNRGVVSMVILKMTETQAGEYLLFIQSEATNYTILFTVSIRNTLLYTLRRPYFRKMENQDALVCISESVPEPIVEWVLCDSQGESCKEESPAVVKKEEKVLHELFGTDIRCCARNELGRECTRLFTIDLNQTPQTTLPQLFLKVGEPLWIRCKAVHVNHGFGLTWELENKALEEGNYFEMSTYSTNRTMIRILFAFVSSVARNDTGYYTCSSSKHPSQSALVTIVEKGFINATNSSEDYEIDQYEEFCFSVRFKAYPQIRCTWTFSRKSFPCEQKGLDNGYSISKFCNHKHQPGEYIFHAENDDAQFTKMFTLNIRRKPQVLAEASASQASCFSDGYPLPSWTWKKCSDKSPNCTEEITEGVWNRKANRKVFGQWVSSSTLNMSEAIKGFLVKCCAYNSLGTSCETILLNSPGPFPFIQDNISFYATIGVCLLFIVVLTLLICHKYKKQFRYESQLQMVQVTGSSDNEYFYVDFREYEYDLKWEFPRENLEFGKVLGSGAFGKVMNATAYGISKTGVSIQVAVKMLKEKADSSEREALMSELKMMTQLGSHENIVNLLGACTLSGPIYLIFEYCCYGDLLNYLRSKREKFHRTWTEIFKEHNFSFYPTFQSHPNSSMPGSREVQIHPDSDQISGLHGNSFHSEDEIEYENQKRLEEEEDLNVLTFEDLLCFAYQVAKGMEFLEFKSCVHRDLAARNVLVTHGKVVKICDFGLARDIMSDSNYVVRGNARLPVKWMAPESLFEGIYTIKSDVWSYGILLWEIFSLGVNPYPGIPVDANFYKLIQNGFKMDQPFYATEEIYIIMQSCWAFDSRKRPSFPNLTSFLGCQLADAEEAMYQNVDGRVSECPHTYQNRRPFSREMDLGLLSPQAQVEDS

[5] = molecular target: Mitogen-activated protein kinase kinase kinase kinase 1 (Homo sapiens) (UniProt Q92918); experiment: Inhibition of MAP4K1 (unknown origin) assessed as residual activity at 0.1 uM preincubated for 20 min followed by [gamma33P]ATP addition and measured after 120 mins by Hotspot assay relative to control; details: time 140.0 min; method in brief: as §1
Chain of Mitogen-activated protein kinase kinase kinase kinase 1 (Homo sapiens) (Q92918 whole entry, looked up): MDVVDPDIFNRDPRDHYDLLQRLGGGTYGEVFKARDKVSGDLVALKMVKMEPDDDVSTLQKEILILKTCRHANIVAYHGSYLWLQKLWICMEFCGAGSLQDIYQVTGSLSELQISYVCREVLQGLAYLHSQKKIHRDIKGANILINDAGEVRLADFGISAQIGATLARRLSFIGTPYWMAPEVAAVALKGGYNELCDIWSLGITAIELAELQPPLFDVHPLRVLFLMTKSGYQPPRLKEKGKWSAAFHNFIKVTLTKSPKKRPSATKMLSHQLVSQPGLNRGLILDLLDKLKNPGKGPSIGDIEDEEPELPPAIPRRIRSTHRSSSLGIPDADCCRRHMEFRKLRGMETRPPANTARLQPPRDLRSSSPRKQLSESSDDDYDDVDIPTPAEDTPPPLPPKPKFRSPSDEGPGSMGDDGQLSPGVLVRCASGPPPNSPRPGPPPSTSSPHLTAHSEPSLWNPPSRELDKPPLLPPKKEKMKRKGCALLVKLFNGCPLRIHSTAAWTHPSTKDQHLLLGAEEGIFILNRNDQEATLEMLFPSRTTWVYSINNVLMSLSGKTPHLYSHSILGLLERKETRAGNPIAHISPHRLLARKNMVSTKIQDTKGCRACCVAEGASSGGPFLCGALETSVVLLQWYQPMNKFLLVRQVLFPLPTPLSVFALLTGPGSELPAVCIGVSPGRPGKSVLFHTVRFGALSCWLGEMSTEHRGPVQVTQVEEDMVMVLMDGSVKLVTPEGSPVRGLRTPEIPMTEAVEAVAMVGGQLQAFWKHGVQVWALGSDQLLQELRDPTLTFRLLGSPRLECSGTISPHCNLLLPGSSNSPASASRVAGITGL

[6] = molecular target: Tyrosine-protein kinase JAK1 (Homo sapiens) (UniProt P23458); experiment: Inhibition of JAK1 (unknown origin) assessed as residual activity at 0.1 uM preincubated for 20 min followed by [gamma33P]ATP addition and measured after 120 mins by Hotspot assay relative to control; details: time 140.0 min; method in brief: as §1
Chain of Tyrosine-protein kinase JAK1 (Homo sapiens) (P23458 whole entry): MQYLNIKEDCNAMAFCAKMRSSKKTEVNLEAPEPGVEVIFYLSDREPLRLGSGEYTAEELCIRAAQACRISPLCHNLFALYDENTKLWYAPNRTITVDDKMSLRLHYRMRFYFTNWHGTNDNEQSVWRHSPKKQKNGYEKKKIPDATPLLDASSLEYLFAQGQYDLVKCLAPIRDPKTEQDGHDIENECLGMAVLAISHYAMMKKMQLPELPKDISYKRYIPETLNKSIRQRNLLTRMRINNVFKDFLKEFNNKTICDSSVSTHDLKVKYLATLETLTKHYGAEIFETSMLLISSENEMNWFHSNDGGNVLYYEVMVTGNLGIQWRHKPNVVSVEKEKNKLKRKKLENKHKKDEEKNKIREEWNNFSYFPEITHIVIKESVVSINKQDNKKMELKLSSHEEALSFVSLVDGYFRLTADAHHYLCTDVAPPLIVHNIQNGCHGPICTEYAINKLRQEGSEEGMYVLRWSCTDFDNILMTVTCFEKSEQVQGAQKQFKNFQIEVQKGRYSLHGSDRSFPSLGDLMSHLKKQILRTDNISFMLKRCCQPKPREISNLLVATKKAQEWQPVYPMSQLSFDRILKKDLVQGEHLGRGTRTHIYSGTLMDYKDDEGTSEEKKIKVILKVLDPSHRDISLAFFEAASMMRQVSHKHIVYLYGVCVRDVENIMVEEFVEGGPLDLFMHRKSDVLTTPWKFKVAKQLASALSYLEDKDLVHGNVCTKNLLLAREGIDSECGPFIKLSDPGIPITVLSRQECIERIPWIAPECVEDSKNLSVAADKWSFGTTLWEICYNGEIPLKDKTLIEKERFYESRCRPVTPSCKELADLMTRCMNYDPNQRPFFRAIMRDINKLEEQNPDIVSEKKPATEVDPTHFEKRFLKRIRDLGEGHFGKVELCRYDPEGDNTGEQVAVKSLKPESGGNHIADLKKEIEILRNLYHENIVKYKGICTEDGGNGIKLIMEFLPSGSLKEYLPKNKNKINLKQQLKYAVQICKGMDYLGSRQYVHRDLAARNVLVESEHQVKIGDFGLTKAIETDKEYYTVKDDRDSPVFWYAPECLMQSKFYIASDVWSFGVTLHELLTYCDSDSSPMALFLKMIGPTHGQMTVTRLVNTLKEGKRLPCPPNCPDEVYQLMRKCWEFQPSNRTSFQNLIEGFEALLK

[7] = molecular target: Mitogen-activated protein kinase 8 (Homo sapiens) (UniProt P45983); experiment: Inhibition of JNK1 (unknown origin) assessed as residual activity at 0.1 uM preincubated for 20 min followed by [gamma33P]ATP addition and measured after 120 mins by Hotspot assay relative to control; details: time 140.0 min; method in brief: as §1
[8] = molecular target: Vascular endothelial growth factor receptor 2 (Homo sapiens) (UniProt P35968); experiment: Inhibition of VEGFR2 (unknown origin) assessed as residual activity at 0.1 uM preincubated for 20 min followed by [gamma33P]ATP addition and measured after 120 mins by Hotspot assay relative to control; details: time 140.0 min; method in brief: as §1
[9] = molecular target: Tyrosine-protein kinase Lck (Homo sapiens) (UniProt P06239); experiment: Inhibition of LCK (unknown origin) assessed as residual activity at 0.1 uM preincubated for 20 min followed by [gamma33P]ATP addition and measured after 120 mins by Hotspot assay relative to control; details: time 140.0 min; method in brief: as §1
Chain of Tyrosine-protein kinase Lck (Homo sapiens) (P06239 2-509 limits assumed): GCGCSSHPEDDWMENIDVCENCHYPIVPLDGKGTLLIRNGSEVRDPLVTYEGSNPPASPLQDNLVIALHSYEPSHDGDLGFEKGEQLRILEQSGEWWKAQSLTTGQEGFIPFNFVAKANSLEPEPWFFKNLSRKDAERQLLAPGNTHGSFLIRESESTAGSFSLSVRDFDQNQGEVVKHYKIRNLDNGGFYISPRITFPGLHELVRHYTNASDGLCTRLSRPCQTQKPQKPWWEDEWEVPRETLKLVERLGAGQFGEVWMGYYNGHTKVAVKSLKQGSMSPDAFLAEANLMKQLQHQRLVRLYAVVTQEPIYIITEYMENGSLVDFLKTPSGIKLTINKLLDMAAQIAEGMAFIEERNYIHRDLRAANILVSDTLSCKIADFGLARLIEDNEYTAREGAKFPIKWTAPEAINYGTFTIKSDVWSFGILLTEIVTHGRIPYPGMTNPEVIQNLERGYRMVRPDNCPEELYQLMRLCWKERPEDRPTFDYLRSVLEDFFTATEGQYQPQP

[10] = molecular target: Dual specificity mitogen-activated protein kinase kinase 1 (Homo sapiens) (UniProt Q02750); experiment: Inhibition of MEK1 (unknown origin) assessed as residual activity at 0.1 uM preincubated for 20 min followed by [gamma33P]ATP addition and measured after 120 mins by Hotspot assay relative to control; details: time 140.0 min; method in brief: as §1
Chain of Dual specificity mitogen-activated protein kinase kinase 1 (Homo sapiens) (Q02750 whole entry): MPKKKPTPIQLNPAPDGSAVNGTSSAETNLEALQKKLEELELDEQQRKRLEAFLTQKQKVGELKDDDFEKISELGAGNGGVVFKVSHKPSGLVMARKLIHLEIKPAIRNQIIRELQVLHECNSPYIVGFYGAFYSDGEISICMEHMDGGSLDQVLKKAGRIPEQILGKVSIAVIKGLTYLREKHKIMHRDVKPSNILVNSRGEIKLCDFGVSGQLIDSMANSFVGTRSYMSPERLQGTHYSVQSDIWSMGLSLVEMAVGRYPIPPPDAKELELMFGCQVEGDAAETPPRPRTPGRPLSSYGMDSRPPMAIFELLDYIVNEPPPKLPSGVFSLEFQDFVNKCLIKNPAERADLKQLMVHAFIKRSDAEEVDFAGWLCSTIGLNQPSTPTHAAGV

[11] = molecular target: Serine/threonine-protein kinase 24 (Homo sapiens) (UniProt Q9Y6E0); experiment: Inhibition of STK24 (unknown origin) assessed as residual activity at 0.1 uM preincubated for 20 min followed by [gamma33P]ATP addition and measured after 120 mins by Hotspot assay relative to control; details: time 140.0 min; method in brief: as §1
[12] = molecular target: Serine/threonine-protein kinase PAK 2 (Homo sapiens) (UniProt Q13177); experiment: (§2) Inhibtion of recombinant human N-terminal GST/His6-tagged PAK2 (D3 to R524 residues) expressed in sf9 insect cells assessed as residual activity at 0.1 uM using RRRLSFAEPG as substrate preincubated for 20 min followed by [gamma33P]ATP addition and measured after 120 mins by Hotspot assay relative to control; details: time 140.0 min; method in brief: as §1
[13] = molecular target: Serine/threonine-protein kinase PAK 3 (Homo sapiens) (UniProt O75914); experiment: as §2, with “of full length” for “of”, “PAK3” for “PAK2 (D3 to R524 residues)”, “tetra LRRWSLG” for “RRRLSFAEPG”; details: time 140.0 min; method in brief: as §1
Chain of Serine/threonine-protein kinase PAK 3 (Homo sapiens) (O75914 whole entry, looked up, the tested form may be a part): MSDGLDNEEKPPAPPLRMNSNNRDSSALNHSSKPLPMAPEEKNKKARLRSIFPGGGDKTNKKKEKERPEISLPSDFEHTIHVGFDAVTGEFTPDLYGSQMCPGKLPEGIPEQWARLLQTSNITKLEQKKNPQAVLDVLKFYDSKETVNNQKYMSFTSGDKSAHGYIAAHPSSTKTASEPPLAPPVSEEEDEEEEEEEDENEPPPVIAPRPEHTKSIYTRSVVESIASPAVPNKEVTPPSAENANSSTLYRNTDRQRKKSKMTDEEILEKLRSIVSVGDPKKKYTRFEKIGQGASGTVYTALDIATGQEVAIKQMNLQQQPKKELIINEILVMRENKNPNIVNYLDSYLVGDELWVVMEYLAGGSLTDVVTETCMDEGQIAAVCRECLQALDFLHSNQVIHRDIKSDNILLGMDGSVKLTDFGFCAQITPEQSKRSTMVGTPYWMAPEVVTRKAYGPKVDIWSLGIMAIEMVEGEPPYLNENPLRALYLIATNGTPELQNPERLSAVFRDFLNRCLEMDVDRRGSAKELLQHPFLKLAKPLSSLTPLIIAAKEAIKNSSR

[14] = molecular target: Serine/threonine-protein kinase PAK 5 (Homo sapiens) (UniProt Q9P286); experiment: Inhibtion of recombinant human PAK5 expressed in baculovirus infected sf9 insect cells assessed as residual activity at 0.1 uM using RRRLSFAEPG as substrate preincubated for 20 min followed by [gamma33P]ATP addition and measured after 120 mins by Hotspot assay relative to control; details: time 140.0 min; method in brief: as §1
[15] = molecular target: Serine/threonine-protein kinase PAK 6 (Homo sapiens) (UniProt Q9NQU5); experiment: as §2, with “of full length” for “of”, “PAK6” for “PAK2 (D3 to R524 residues)”, “tetra LRRWSLG” for “RRRLSFAEPG”; details: time 140.0 min; method in brief: as §1
[16] = molecular target: Tyrosine-protein kinase SYK (Homo sapiens) (UniProt P43405); experiment: Inhibition of SYK (unknown origin) assessed as residual activity at 0.1 uM preincubated for 20 min followed by [gamma33P]ATP addition and measured after 120 mins by Hotspot assay relative to control; details: time 140.0 min; method in brief: as §1
MDA-MB-231 [17] = experiment: Antiproliferative activity against human MDA-MB-231 cells assessed as growth inhibition at 1 uM after 72 hrs by Cell Titer-Glo assay relative to control; type: functional; details: read-out: GI
Method in brief: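 Cells kept at 37 °C in 5% CO2 and plated at 4000 per well. Treated with compound for 72 h. Viability read by CellTiter-Glo luminescence. Each compound run in duplicate, data as means ± SD.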

MDA-MB-231 [18] = experiment: Antiinvasive activity against human MDA-MB-231 cells assessed as decrease is number of penetrated cells at 0.25 to 1 uM after 24 hrs by inverted microscopic based Transwell invasion assay relative to control; type: functional; parameters: scale not given: the % may be the effect or the level left; details: dose 0.25-1 µM
Method in brief: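 Cells grown to confluence and scratched with a sterile pipette tip, or placed at 1×10^5 cells in serum-free DMEM with 0.1% […] in the upper part of Matrigel-coated Boyden chambers over DMEM with 10% FBS. Compound treatment for 24 h at 37 °C. Read-out is wound distance from images or the count of invaded cells on the lower filter face after fixing and staining. Data given as means ± SD.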

[19] = molecular target: Serine/threonine-protein kinase PAK 1 (Homo sapiens, UniProt Q13153); experiment: Inhibition of PAK1 phosphorylation at ser144 residue in human MDA-MB-231 cells after 1 to 24 hrs by Western blot analysis; type: cell-based; details: dose 2.5-20 µM, time 1-24 hrs
Method in brief: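 Whole-cell extracts made from 1×10^6 treated cells in RIPA buffer (50 mM Tris/HCl pH 7.4, 150 mM NaCl, 1% NP-40, 0.25% deoxycholate, 1 mM EDTA, protease inhibitors). Proteins separated by SDS-PAGE, blotted to PVDF and blocked in 5% milk in TBS-T. Membranes probed for PAK1, phospho-PAK1 Ser144, Snail and actin, with β-actin as loading control. ECL detection.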

IC50 [1]: > 10 µM | Activity [2]: 98.8% | Activity [3]: 87.8% | Activity [4]: 98.8% | Activity [5]: 89.6% | Activity [6]: 88.7% | Activity [7]: 72.8% | Activity [8]: 92.4% | Activity [9]: 88.6% | Activity [10]: 84.4% | Activity [11]: 64% | Activity [12]: 28% | Activity [13]: 33.9% | Activity [14]: 116% | Activity [15]: 80% | Activity [16]: 94.2% | inhibition [19]: Dose-dependent effect
SMILES: Cc1cccn(-c2ccc(-c3ccc4c(C(=O)NCc5ccncc5)n[nH]c4c3)c(Cl)c2)c1=O
inhibition of growth at 1 µM (MDA-MB-231 [17]): 6.31% | Activity (MDA-MB-231 [18]): <40%
